ERAP1 inh: ERAP1 (human) enzyme inhibition; Q9NZ08; recombinant ERAP1, Leu-AMC fluorescence, 60 min; inhibition, % at 10.7 µM; 340,000 tested, 0.15% active;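 active = mean replicate inhibition of at least 30%, or all replicates individually reaching that 30% level; inactive = mean below 30% and not every replicate reaching it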;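 also: 0% = neutral control wells and 100% = L-leucinethiol positive control wells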
Rtt109 Vps75: inhibitors of Candida albicans Rtt109/Vps75 histone acetyltransferase; 330,000 tested, 0.16% active; inhibition, % at 34.9 µM; purified Rtt109/Vps75, ThioGlo CoA-SH fluorescence, 4 h; Q5AAJ8;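 active = inhibition of at least 50% in every replicate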
Target sequence (Q5AAJ8 whole entry, looked up): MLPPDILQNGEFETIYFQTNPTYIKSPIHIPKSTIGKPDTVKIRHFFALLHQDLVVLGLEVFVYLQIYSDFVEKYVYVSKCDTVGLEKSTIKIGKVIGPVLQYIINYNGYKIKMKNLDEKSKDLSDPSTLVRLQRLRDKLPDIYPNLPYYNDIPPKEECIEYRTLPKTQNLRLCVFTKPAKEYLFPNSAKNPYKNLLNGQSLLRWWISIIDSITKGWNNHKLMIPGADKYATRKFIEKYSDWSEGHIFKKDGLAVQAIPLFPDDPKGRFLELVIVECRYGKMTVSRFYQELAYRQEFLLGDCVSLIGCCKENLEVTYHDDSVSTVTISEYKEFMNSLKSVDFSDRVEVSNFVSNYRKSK
Statin myotox sup: suppression of simvastatin myotoxicity; 330,000 tested, 0.78% active; rescue of ATP level, % at 7.49 µM; C2C12 myotubes + simvastatin, ATP luminescence, 48 h; scaled: DMSO 0, geranylgeraniol control 100; AID 602340;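 active = mean ATP rescue above about 67%, or every replicate alone reaching that limit, limit read from the data, passing the limit was not always enough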;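 also: myotubes were challenged with 10 µM simvastatin during compound exposure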
PGC1a acetyl inh: modulators of PGC1a acetylation. U2OS PGC1a acetylation, AlphaScreen anti-acetyl-lysine; with virally co-expressed GCN5 acetyltransferase. inhibition, % at 15.6 µM. 350,000 tested, 0.17% active. AID 651687;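 active = every replicate shows inhibition of at least 40%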;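 also: 0% = neutral control wells and 100% = positive control wells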
S100A4 MyoIIA: inhibitors of human S100A4 binding to myosin IIA peptide | inhibition, % at 10.7 µM | S100A4/TAMRA-MyoIIA peptide fluorescence polarization | 360,000 tested, 0.14% active | P26447;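 active = mean inhibition of at least 70% across replicates, with every replicate also reaching that level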
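assay system = human S100A4 monomer with TAMRA-labelled myosin IIA peptide | also added = labelled myosin peptide probe, 5 nM | incubation = 5 min between mix addition and reading | control set = DMSO and TFP controls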
The depositor's hits bear a star; · = not tested or not shown; + = active, no number. Hits are enriched below; roughly 0.98% of the tested compounds scored in any of these assays.

SMILES	ERAP1 inh	Rtt109 Vps75	Statin myotox sup	PGC1a acetyl inh	S100A4 MyoIIA
O=C1CN(C(=O)/C=C/c2cccc(Cl)c2)c2ccccc2N1	8	-6	-14	8	-1
C=CCn1c(=O)/c(=C\c2ccsc2)s/c1=C(/C#N)C(=O)NCCN1CCOCC1	·	-2	112*	-2	·
CCNC(=O)NC(=O)CSc1nnc(-c2c[nH]c3ccccc23)o1	-2	51*	-1	-9	4
COc1ccc(-c2cc(OC)c3ccccc3n2)cc1	·	4	·	-2	·
O=C(Nc1ccc(N2CCN(C(=O)c3ccccc3)CC2)cc1)c1ccc([N+](=O)[O-])o1	-1	34	·	-122	1
Oc1ccc(NC(=S)Nc2ccc(F)cc2)cc1	3	-1	-16	-3	-1
Cc1ccc(S(=O)(=O)N(C)C[C@H]2Oc3c(NC(=O)C4CCOCC4)cccc3C(=O)N([C@H](C)CO)C[C@H]2C)cc1	-1	·	6	2	-16
C[C@@H]1CN([C@@H](C)CO)C(=O)c2cccc(NC(=O)Nc3cccc4ccccc34)c2O[C@H]1CN(C)C(=O)Nc1cccc2ccccc12	1	·	·	3	-15
COc1ccccc1CNC(=O)C[C@H]1C=C[C@H](NC(=O)CN(C)C)[C@H](CO)O1	-2	·	-9	-1	7
O=C(c1cccc(F)c1)N1CCc2ccccc2C1	·	-17	·	-5	·
CC(=O)Oc1ccc(-c2csnn2)cc1	·	-11	7	95*	·
CO[C@@H]1CN(C)C(=O)c2ccc(NC(C)=O)cc2OC[C@H](C)N(C(=O)C2CC2)C[C@@H]1C	0	·	-3	-8	-1
Cc1ccc(NC(=O)c2cc(N3C(=O)C=CC3=O)ccc2N2CCOCC2)cc1	1	+	·	·	-2
N#C[C@H]1[C@H](c2ccc(C3=CCCC3)cc2)[C@H](CO)N1C(=O)C1CC1	2	·	9	-4	5
COc1ccc(S(=O)(=O)Nc2cc3c4c(oc3c3ccccc23)CC(C)(C)CC4=O)cc1	·	7	·	·	·
C[C@@H]1CN([C@@H](C)CO)C(=O)Cc2cc(NC(=O)Cn3cnnn3)ccc2O[C@H]1CN(C)Cc1ccc(-c2ccccc2)cc1	0	·	8	-4	-16
O=C(CNc1cccc(F)c1)N1CCc2ccccc2C1	0	-8	118*	-1	0
O=C1C2C3C=CC(C4CC34)C2C(=O)N1/N=C/c1c[nH]c2ccccc12 (stereo not drawn)	12	19	11	106*	-2
O=C(c1ccc(F)cc1)N1CCC(N2CCCCCC2)CC1	·	-1	145*	5	·
CCNC(=O)Oc1ccc(-c2csnn2)cc1	3	9	·	4	8
CC(OC(=O)c1cccc(O)c1)C(=O)N(C)Cc1ccccc1 (stereo not drawn)	2	-2	29	3	-7
CC(C)(C)OC(=O)N1Cc2cc3ccccc3nc2C1	3	·	·	·	-9
Cc1ccc(S(=O)(=O)Nc2ccc3c(c2)CC(=O)N([C@@H](C)CO)C[C@H](C)[C@@H](CN(C)Cc2ccc(Cl)c(Cl)c2)O3)cc1	-1	·	72*	2	-13
Cc1cccc(/C=N\Nc2cn[nH]c(=O)c2Cl)c1	-3	0	102*	-5	1
Cc1cnc(C(=O)Nc2nnc(C)s2)cn1	·	-1	·	0	·
COc1ccc(S(=O)(=O)N2CCN(c3ccccn3)CC2)cc1OC	·	53*	22	-3	·
COc1cc(C=C2C(=O)C=CC2=O)ccc1O	53*	·	·	·	0
CCn1c(SCC(=O)Nc2nc(C)c(C(=O)OC)s2)nnc1C(C)C	·	-10	82*	-15	·
Cc1ccc(-n2cccc2C(=S)N=P(N(C)C)(N(C)C)N(C)C)cc1	·	-5	-260	85*	·
